Consider 25 compounds from ChEMBL document CHEMBL4837207, “Discovery of pyrrolo[2,3-d]pyrimidine derivatives as potent Axl inhibitors: Design, synthesis and biological evaluation” (Eur J Med Chem, 2021).

Series [1] deals with T1, Tyrosine-protein kinase receptor UFO (Homo sapiens, UniProt P30530).
T1 sequence (P30530 whole entry): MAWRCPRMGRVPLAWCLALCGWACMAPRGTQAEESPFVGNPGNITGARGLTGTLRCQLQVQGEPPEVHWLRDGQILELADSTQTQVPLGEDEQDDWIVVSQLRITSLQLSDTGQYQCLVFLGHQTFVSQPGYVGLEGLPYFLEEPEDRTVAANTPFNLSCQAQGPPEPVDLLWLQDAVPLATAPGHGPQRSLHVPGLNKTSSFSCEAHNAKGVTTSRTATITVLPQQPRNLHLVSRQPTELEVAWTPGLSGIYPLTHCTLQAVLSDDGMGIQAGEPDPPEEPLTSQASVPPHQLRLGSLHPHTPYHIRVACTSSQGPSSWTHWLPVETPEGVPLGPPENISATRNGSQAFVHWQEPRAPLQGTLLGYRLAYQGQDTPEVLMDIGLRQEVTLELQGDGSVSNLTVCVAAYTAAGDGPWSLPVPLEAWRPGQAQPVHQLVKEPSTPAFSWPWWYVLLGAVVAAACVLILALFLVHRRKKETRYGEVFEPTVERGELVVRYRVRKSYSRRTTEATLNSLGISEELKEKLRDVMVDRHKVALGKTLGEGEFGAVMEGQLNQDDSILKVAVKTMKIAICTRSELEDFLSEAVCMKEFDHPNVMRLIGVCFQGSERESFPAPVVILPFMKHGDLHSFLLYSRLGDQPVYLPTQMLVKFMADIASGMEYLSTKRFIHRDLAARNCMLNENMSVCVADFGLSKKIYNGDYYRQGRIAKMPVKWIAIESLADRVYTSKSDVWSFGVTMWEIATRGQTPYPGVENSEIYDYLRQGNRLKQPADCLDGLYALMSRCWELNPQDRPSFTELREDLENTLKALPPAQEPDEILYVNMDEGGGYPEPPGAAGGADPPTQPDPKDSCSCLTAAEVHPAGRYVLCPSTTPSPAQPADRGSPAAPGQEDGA
Description: Inhibition of AXL (unknown origin) by ELISA. Background: An ELISA detects its analyte on a solid surface through an enzyme-linked reagent.

Series [2] has as its target Hepatocyte growth factor receptor (Homo sapiens, UniProt P08581). Nature of the series: Inhibition of c-MET (unknown origin) by ELISA.
The test system of a further series is BaF3. Description: Antiproliferative activity against mouse BaF3 stably expressing human TEL-AXL incubated for 72 hrs. Type of series: functional, cell-based. The conditions noted are these: BaF3, 72 h.
Another series has as its system MKN-45. Nature of the series: Antiproliferative activity against human MKN-45 cells incubated for 72 hrs. Type of series: functional, cell-based. The conditions noted are these: MKN-45, 72 h. Put shortly: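 MKN-45 cells (MET-amplified gastric carcinoma) grown in the supplier-recommended medium and serum, seeded at low density and treated the next day across a concentration range for 72 h. Proliferation read by SRB or CCK-8. IC50 obtained from a four-parameter concentration-response fit; mean ± SD of two independent assays.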

A short description of series [3]: Tmax in Sprague-Dawley rat at 3 mg/kg, po via gavage measured up to 24 hrs by LC-MS analysis. The series is classed as ADME, organism-based. The conditions noted are these: in vivo. Put shortly: (§1)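 Male Sprague-Dawley rats (n = 3) dosed once by oral gavage at 3 mg/kg as a solution in 5% DMSO/95% (0.5% CMC-Na). Blood sampled at 0.25, 0.5, 1, 2, 4, 6, 8 and 24 h, kept on wet ice, serum separated by centrifugation and stored at -20 °C. Serum levels measured by LC-MS/MS; parameters reported as means.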

The nature of series [4]: Half life in Sprague-Dawley rat at 3 mg/kg, po via gavage measured up to 24 hrs by LC-MS analysis. Type of series: ADME, organism-based. The conditions noted are these: in vivo. Put shortly: as §1
Series [5] in a line: Cmax in Sprague-Dawley rat at 3 mg/kg, po via gavage measured up to 24 hrs by LC-MS analysis. Type of series: ADME, organism-based. Also noted: route oral, dose 3 mg/kg, time <=24. The conditions noted are these: in vivo. The essentials: as §1
Series [6] can be described thus: AUC (0 to infinity) in Sprague-Dawley rat at 3 mg/kg, po via gavage measured up to 24 hrs by LC-MS analysis. The series is classed as ADME, organism-based. Also noted: route oral, dose 3 mg/kg, time <=24. The conditions noted are these: in vivo. Put shortly: as §1

Hepatocyte growth factor receptor, sequence (P08581 whole entry): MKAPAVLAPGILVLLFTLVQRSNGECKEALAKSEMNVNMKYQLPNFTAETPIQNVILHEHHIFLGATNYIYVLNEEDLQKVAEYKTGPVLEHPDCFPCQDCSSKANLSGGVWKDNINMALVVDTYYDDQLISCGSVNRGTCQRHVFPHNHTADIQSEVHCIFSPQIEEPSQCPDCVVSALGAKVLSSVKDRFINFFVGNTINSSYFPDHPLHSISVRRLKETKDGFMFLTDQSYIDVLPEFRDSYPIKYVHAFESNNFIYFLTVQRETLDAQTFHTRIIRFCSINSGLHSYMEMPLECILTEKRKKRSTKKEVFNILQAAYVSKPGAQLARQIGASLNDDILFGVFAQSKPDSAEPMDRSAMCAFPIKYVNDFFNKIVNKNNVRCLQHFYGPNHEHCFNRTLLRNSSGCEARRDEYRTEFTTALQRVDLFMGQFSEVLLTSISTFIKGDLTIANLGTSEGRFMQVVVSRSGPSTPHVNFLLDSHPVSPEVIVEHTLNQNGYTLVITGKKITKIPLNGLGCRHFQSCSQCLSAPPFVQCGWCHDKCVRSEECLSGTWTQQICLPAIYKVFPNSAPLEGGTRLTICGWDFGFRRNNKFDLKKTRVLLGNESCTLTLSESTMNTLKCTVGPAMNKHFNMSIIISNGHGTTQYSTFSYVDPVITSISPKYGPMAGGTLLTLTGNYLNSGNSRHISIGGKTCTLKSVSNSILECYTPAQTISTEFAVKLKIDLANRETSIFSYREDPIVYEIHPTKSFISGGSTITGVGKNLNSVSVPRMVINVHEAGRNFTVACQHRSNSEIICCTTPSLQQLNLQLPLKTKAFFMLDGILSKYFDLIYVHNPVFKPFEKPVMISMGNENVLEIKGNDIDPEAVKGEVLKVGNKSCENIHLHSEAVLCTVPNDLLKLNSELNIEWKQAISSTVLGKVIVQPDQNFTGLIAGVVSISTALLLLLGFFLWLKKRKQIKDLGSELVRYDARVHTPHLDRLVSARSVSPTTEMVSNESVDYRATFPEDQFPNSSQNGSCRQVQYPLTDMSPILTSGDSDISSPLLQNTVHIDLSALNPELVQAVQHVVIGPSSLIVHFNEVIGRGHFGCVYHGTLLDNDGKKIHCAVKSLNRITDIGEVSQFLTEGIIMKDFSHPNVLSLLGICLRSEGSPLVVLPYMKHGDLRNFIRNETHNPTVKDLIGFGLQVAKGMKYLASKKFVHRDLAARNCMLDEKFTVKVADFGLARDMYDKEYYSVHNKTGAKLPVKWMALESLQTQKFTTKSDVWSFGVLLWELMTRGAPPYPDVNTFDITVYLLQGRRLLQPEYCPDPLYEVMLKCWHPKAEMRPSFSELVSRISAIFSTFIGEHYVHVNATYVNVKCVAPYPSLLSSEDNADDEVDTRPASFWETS

Usually IC50 stands for the concentration needed to halve the response being measured. Lower therefore signals higher potency. As for `Cn1cc(-c2ccc(NC(=O)c3cn(CC4CCOCC4)cc(-c4ccccc4)c3=O)cc2)c2c(N)ncnc21`, the IC50 in series [1] is 1 nM; in series [2], 20.6 nM; with BaF3, less than 1 nM; in the series with MKN-45, 318 nM.

Consider `Cn1cc(-c2cc(F)c(NC(=O)c3cn(CC4CCOCC4)cc(-c4ccc(F)cc4)c3=O)cc2F)c2c(N)ncnc21`, for which the 50% inhibitory concentration (IC50) in series [1] is 0.5 nM; in series [2] it was 3.3 nM; in the series on BaF3, less than 1 nM; in the series on MKN-45 it was 53.7 nM.

As to `Cn1cc(-c2ccc(NC(=O)c3cn(C4CCOCC4)cc(-c4ccc(F)cc4)c3=O)cc2)c2c(N)ncnc21`, the half-inhibitory concentration (IC50) in series [1] was 1.1 nM; in series [2], 13.1 nM.

As usually defined, the Tmax is the time at which the peak concentration occurs. The half-life is the time needed for the level to fall by half in the phase considered. Read a high half-life as slow decline. The term Cmax denotes the maximum level reached in the sampled fluid or tissue. The term AUC(0-inf) denotes total exposure, with the tail of the curve extrapolated. A lower AUC(0-inf) goes with less exposure. For `Nc1ncnc2[nH]cc(-c3cc(F)c(NC(=O)c4cn(CC5CCOCC5)cc(-c5ccc(F)cc5)c4=O)cc3F)c12`, the IC50 was 0.4 nM in series [1], 1.7 nM in series [2], less than 1 nM in the series on BaF3 and 29.8 nM with MKN-45. Further, the time to peak (Tmax) in series [3] was 0.83 h. Further, in series [4], the half-life is 1.37 h. In addition, in series [5], the peak level (Cmax) was 330 ng/mL. For the same compound, in series [6], the AUC(0-inf) was found to be 385 ng·h/mL.

For the compound `Cn1cc(-c2ccc(NC(=O)c3cn(CC4CCOCC4)cc(-c4ccc(F)cc4)c3=O)c(F)c2)c2c(N)ncnc21`, the concentration for half-maximal inhibition (IC50) in series [1] is 0.2 nM; in series [2], 7.3 nM; with BaF3 it was less than 1 nM; with MKN-45, 210 nM.

In the case of `Cn1cc(-c2ccc(NC(=O)c3cn(CC4CCOCC4)cc(-c4cccc(F)c4)c3=O)cc2)c2c(N)ncnc21`, the figures for the half-inhibitory concentration (IC50) in series [1] and in series [2] were 3 nM and 95.4 nM, respectively.

Take `Cn1cc(-c2ccc(NC(=O)c3cn(CC4CCOCC4)cc(-c4ccc(F)cc4)c3=O)cc2F)c2c(N)ncnc21`: the half-maximal inhibitory concentration (IC50) is 0.8 nM in series [1], 2.4 nM in series [2], less than 1 nM in the series on BaF3 and 93.7 nM in the series with MKN-45.

In the case of `CCCn1cc(-c2ccc(NC(=O)c3cn(CC4CCOCC4)cc(-c4ccc(F)cc4)c3=O)cc2)c2c(N)ncnc21`, the values for the IC50 in series [1] and in series [2] were 1.8 nM and 5.1 nM, respectively.

`Cn1cc(-c2ccc(NC(=O)c3cn(CC4CCOCC4)cc(-c4ccc(F)cc4)c3=O)cc2)c2c(N)ncnc21`: the IC50 in series [1] was 0.1 nM; in series [2] it was 7.1 nM; in the series with BaF3, less than 1 nM; in the series with MKN-45, 248 nM.

Turning to `Cn1cc(-c2ccc(NC(=O)c3cn(CC4CCOCC4)cc(-c4ccc(F)cc4)c3=O)c(Cl)c2)c2c(N)ncnc21`, the IC50 in series [1] amounted to 3.7 nM; in series [2], 40.5 nM.

Turning to `CN(C)C(=O)Cn1cc(C(=O)Nc2ccc(-c3cn(C)c4ncnc(N)c34)cc2)c(=O)c(-c2ccc(F)cc2)c1`, the IC50 is 0.5 nM in series [1], 18.4 nM in series [2], more than 100 nM in the series with BaF3 and more than 1000 nM with MKN-45.

In the case of `Cn1cc(-c2ccc(NC(=O)c3cn(CC4CCOCC4)cc(-c4ccc(F)cc4F)c3=O)cc2)c2c(N)ncnc21`, the IC50 in series [1] was 0.8 nM; in series [2], 19.8 nM; in the series with BaF3, less than 1 nM; in the series on MKN-45 it was 501 nM.

As for `Nc1ncnc2c1c(-c1ccc(NC(=O)c3cn(CC4CCOCC4)cc(-c4ccc(F)cc4)c3=O)cc1)cn2CCN1CCOCC1`, the IC50 in series [1] was 2.7 nM; in series [2], 17 nM.

Turning to `Cc1cc(-c2cn(C)c3ncnc(N)c23)ccc1NC(=O)c1cn(CC2CCOCC2)cc(-c2ccc(F)cc2)c1=O`, the half-maximal inhibitory concentration (IC50) was found to be 4 nM in series [1] and 33.8 nM in series [2].

As to `C[C@@H](Oc1cc(-c2cnn(C3CCNCC3)c2)cnc1N)c1c(Cl)ccc(F)c1Cl` [CRIZOTINIB], inhibition in the series on MKN-45 was half-maximal at 15 nM (IC50).

Turning to `COCCCn1cc(C(=O)Nc2ccc(-c3cn(C)c4ncnc(N)c34)cc2)c(=O)c(-c2ccc(F)cc2)c1`, the results for the 50% inhibitory concentration (IC50) in series [1] and in series [2] were more than 10 nM and 16.7 nM, respectively.

Take `Cn1cc(C(=O)Nc2ccc(-c3cn(C)c4ncnc(N)c34)cc2)c(=O)c(-c2ccc(F)cc2)c1`: the values for the IC50 in series [1] and in series [2] were 5 nM and 24.5 nM, respectively.

In the case of `Cn1cc(-c2ccc(NC(=O)c3cn(CC4CCCCC4)cc(-c4ccc(F)cc4)c3=O)cc2)c2c(N)ncnc21`, the half-maximal inhibitory concentration (IC50) in series [1] was found to be 2.3 nM; in series [2], 4.8 nM.

For `CC(C)n1cc(C(=O)Nc2ccc(-c3cn(C)c4ncnc(N)c34)cc2)c(=O)c(-c2ccc(F)cc2)c1`, the IC50 in series [1] is 0.4 nM; in series [2], 18.4 nM; in the series on BaF3, less than 1 nM; in the series on MKN-45, 85.3 nM.

Turning to `CN(C)CCn1cc(-c2ccc(NC(=O)c3cn(CC4CCOCC4)cc(-c4ccc(F)cc4)c3=O)cc2)c2c(N)ncnc21`, the results for the IC50 in series [1] and in series [2] were 2.8 nM and 215 nM, respectively.

Consider `Cn1cc(-c2ccc(NC(=O)c3cn(CC4CCOCC4)cc(-c4ccc(C(F)(F)F)cc4)c3=O)cc2)c2c(N)ncnc21`, for which the IC50 in series [1] is 0.4 nM; in series [2], 33.1 nM; in the series on BaF3, less than 1 nM; in the series with MKN-45 it was 826 nM.

Consider `Cc1nc(N)c2c(-c3ccc(NC(=O)c4cn(CC5CCOCC5)cc(-c5ccc(F)cc5)c4=O)cc3)cn(C)c2n1`, for which the IC50 in series [1] amounted to 5.1 nM; in series [2], 159 nM.

As to `Cn1cc(-c2ccc(NC(=O)c3cn(CC4CCCO4)cc(-c4ccc(F)cc4)c3=O)cc2)c2c(N)ncnc21` (configuration not stated), the IC50 in series [1] is 1.2 nM; in series [2], 3.1 nM.

As for `Cn1cc(-c2ccc(NC(=O)c3cn(CC4CCOCC4)cc(-c4ccc(Cl)cc4)c3=O)cc2)c2c(N)ncnc21`, the 50% inhibitory concentration (IC50) in series [1] was 0.2 nM; in series [2] it was 12.3 nM; with BaF3, less than 1 nM; with MKN-45, 347 nM.

Take `Nc1ncnc2[nH]cc(-c3ccc(NC(=O)c4cn(CC5CCOCC5)cc(-c5ccc(F)cc5)c4=O)cc3)c12`: the IC50 in series [1] is 0.2 nM; in series [2] it was 4.4 nM; with BaF3 it was less than 1 nM; with MKN-45, 77.9 nM.
